In ChEMBL document CHEMBL3739295, “Cadinane-Type Sesquiterpenoids from Heterotheca inuloides: Absolute Configuration and Anti-inflammatory Activity” (J Nat Prod, 2015):
The source made the active and inactive calls. The calls are words filed in the database; no cut-off is given here.

Legend:
Mus musculus [1] = test: Anti-inflammatory activity in TPA-induced mouse ear edema model assessed as inhibition of ear edema; type: functional, organism-based
Summary of the method: (§1)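 In vivo 12-O-tetradecanoylphorbol 13-acetate (TPA)-induced ear edema in mice. Animals were handled under Mexican Official Norm MON-062-Z00-1999.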

Mus musculus [2] = test: Anti-inflammatory activity in TPA-induced mouse ear edema model assessed as inhibition of ear edema at 1 umol/ear; type: functional; summary of the method: as §1

| Compound | IC50 (Mus musculus [1]) | inhibition (Mus musculus [2]) | inhibition (INH) (Mus musculus [2]) [%] |
| --- | --- | --- | --- |
| CC(C)[C@H]1CC[C@@](C)(O)c2ccc(C(=O)O)cc21 | > 1 µmol | Active | – |
| CC1=C[C@](O)(C(C)C)C(=O)c2cc(C)c(O)cc21 | > 1 µmol | Active | – |
| Cc1ccc2c(c1)C(=O)C(C(C)C)=C[C@@]2(C)O | > 1 µmol | Active | – |

Continued, in another order:

| IC50 (Mus musculus [1]) | Compound | inhibition (Mus musculus [2]) | inhibition (INH) (Mus musculus [2]) [%] |
| --- | --- | --- | --- |
| > 228 µg | Cc1cc2c(C(C)C)ccc(C=O)c2cc1O | – | 43.14 |
| > 1 µmol | CC1=CC[C@H](C(C)C)c2cc(C(=O)O)ccc21 | – | 12.93 |
| > 1 µmol | CC1=CC[C@H](C(C)C)[C@H]2C=C(C(=O)O)CC=C12 | inactive | – |
| > 1 µmol | CC1=C2CCC(C(=O)O)=C[C@@H]2[C@@H](C(C)C)CC1 | – | 21.51 |
| > 1 µmol | COc1c(C(C)C)cc(C)c2ccc(C)cc12 | – | 15.32 |
